Source: ChEMBL document CHEMBL4371044, “Celastrol Promotes Weight Loss in Diet-Induced Obesity by Inhibiting the Protein Tyrosine Phosphatases PTP1B and TCPTP in the Hypothalamus” (J Med Chem, 2018)
The source made the active and inactive calls. The calls are words filed in the database; no cut-off is given here.

Legend:
[1] = biological target: T1, Tyrosine-protein phosphatase non-receptor type 2 (Homo sapiens, UniProt P17706); assay: Inhibition of human N-terminal His6-tagged TCPTP catalytic domain (1 to 296 residues) expressed in Escherichia coli strain Rosetta2 (DE3) using DiFMUP as substrate preincubated for 10 mins followed by substrate addition and measured after 10 mins by fluorescence assay
T1 sequence (P17706 whole entry): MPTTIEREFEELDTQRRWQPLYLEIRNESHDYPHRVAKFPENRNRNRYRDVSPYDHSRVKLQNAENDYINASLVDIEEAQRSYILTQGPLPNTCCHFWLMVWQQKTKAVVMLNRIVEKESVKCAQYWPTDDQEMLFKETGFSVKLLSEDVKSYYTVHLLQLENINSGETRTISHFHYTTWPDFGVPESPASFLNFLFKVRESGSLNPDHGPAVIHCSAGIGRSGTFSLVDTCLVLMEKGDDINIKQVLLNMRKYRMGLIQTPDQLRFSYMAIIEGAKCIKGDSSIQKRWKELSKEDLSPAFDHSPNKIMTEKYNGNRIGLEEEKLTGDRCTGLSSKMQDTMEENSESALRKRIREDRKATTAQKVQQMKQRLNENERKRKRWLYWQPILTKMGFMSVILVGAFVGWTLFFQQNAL
Method in brief: (§1)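 Tag-cleaved, SEC-purified enzyme at 1 nM, preincubated 10 min with compound at 15 concentrations from 0–500 μM (5% DMSO final) in 25 mM Bis-Tris propane pH 7.5, 50 mM NaCl, 2 mM EDTA. DiFMUP added at each construct's Km (10, 7, 10, 9 μM for PTP1B1−298, PTP1B1−393, TCPTP1−296, TCPTP1−336). Read ex 358/em 455 nm continuously 10 min at 37 °C; triplicate; log(inhibitor)-response fit.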

[2] = biological target: T2, Tyrosine-protein phosphatase non-receptor type 1 (Homo sapiens, UniProt P18031); assay: (§2) Binding affinity to human N-terminal His6-tagged PTP1B catalytic domain (1 to 298 residues) expressed in Escherichia coli strain Rosetta2 (DE3) assessed as dissociation rate constant […]
T2 sequence (P18031 whole entry): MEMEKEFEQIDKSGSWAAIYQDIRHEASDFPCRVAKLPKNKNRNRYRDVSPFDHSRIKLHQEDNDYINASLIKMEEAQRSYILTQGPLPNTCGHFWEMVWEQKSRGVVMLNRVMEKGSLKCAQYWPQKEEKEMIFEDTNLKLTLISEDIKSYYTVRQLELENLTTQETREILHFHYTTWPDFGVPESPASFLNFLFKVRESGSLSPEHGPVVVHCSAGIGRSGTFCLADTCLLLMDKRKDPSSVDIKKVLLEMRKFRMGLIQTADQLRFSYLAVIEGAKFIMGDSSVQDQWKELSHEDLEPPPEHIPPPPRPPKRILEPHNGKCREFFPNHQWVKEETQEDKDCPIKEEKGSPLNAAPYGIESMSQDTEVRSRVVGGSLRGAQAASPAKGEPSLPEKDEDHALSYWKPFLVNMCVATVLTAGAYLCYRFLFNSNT

[3] = biological target: T3, Tyrosine-protein phosphatase non-receptor type 1 (Homo sapiens) (UniProt P18031); assay: Reversible inhibition of human N-terminal His6-tagged PTP1B catalytic domain (1 to 298 residues) expressed in Escherichia coli strain Rosetta2 (DE3) at 10 times IC50 using DiFMUP as substrate preincubated for 30 mins followed by 100 fold compound dilution and substrate addition measured for 60 mins fluorescence assay
T3 sequence (whole entry): T2 sequence (P18031 whole entry)

Mus musculus [4] = assay: Antiobesity activity in high fat diet-induced obese Ptpn1fl/fl null C57BL/6 mouse treated with rAAV-CMV-Cre-GFP for deletion of TCPTP assessed as reduction in body weight at 100 ug/kg, ip for 10 consecutive days; assay type: functional, organism-based
Method in brief: (§3)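 Male Ptpn1fl/fl, Ptpn2fl/fl or double-floxed mice: chow 8 weeks, then high-fat diet (45% energy from fat) 12 weeks. Bilateral intra-ARC stereotaxic injection of rAAV-CMV-Cre-GFP or rAAV-CMV-GFP, 100 nL/side. After 2 weeks recovery, vehicle or 100 μg/kg ip daily at 6 pm for 10 days; body weight tracked; two-way repeated-measures ANOVA with Tukey test; means ± SEM.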

Mus musculus [5] = assay: Antiobesity activity in high fat diet-induced obese Ptpn1fl/fl null C57BL/6 mouse treated with rAAV-CMV-Cre-GFP for deletion of PTP1B assessed as reduction in body weight at 100 ug/kg, ip for 10 consecutive days; assay type: functional, organism-based; method in brief: as §3
[6] = biological target: T2, Tyrosine-protein phosphatase non-receptor type 1; assay: Inhibition of human N-terminal His6-tagged PTP1B catalytic domain (1 to 298 residues) expressed in Escherichia coli strain Rosetta2 (DE3) using DiFMUP as substrate preincubated for 10 mins followed by substrate addition and measured after 10 mins by fluorescence assay; method in brief: as §1
Mus musculus [7] = assay: Antiobesity activity in high fat diet-induced obese Ptpn1fl/fl null C57BL/6 mouse assessed as hypophagia at 100 ug/kg, ip for 10 consecutive days; assay type: functional, organism-based
[8] = biological target: Receptor-type tyrosine-protein phosphatase epsilon (Homo sapiens, UniProt P23469); assay: Inhibition of human PTPRE (107 to 707 residues) expressed in Escherichia coli strain BL21(DE3) using DiFMUP as substrate preincubated for 10 mins followed by substrate addition and measured after 10 mins by fluorescence assay
Sequence of Receptor-type tyrosine-protein phosphatase epsilon (P23469 whole entry, the tested form may be a part): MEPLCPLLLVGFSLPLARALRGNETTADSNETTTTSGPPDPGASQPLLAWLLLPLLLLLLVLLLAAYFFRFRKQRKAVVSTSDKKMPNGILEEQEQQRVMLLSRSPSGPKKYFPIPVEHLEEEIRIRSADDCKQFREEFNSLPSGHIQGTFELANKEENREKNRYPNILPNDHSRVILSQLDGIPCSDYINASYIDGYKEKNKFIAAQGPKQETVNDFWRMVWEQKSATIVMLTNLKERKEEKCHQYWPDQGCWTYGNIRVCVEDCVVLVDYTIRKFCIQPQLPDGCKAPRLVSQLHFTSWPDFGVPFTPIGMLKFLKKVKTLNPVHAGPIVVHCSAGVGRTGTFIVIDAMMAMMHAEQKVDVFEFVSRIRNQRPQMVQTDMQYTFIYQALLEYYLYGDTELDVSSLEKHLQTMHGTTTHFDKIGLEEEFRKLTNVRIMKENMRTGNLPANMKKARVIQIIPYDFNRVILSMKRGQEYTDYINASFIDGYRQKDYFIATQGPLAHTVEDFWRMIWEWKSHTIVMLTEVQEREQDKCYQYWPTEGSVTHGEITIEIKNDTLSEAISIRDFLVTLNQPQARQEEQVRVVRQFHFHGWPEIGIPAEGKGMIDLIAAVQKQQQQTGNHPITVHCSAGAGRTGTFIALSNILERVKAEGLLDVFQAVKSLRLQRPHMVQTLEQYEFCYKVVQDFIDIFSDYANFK
Method in brief: (§4)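 Selectivity panel on enzymes expressed in E. coli BL21(DE3), purified by nickel affinity then size exclusion. DiFMUP fluorescence assay run as for PTP1B/TCPTP, with per-enzyme conditions in a supplementary table; nonlinear regression for IC50; three independent experiments.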

[9] = biological target: T3, Tyrosine-protein phosphatase non-receptor type 1 (Homo sapiens); assay: Non competitive inhibition of human N-terminal His6-tagged PTP1B catalytic domain (1 to 393 residues) expressed in Escherichia coli strain Rosetta2 (DE3) using DiFMUP as substrate preincubated for 10 mins followed by substrate addition and measured after 10 mins by Michaelis-Menten plot analysis
[10] = biological target: T2, Tyrosine-protein phosphatase non-receptor type 1; assay: as §2, with “association” for “dissociation”
[11] = biological target: T1, Tyrosine-protein phosphatase non-receptor type 2; assay: Inhibition of human N-terminal His6-tagged TCPTP catalytic domain (1 to 336 residues) expressed in Escherichia coli strain Rosetta2 (DE3) using DiFMUP as substrate preincubated for 10 mins followed by substrate addition and measured after 10 mins by fluorescence assay; method in brief: as §1
[12] = biological target: T3, Tyrosine-protein phosphatase non-receptor type 1 (Homo sapiens); assay: Inhibition of human N-terminal His6-tagged PTP1B catalytic domain (1 to 393 residues) expressed in Escherichia coli strain Rosetta2 (DE3) using DiFMUP as substrate preincubated for 10 mins followed by substrate addition and measured after 10 mins in presence of 0.05% Tween20 by fluorescence assay
Method in brief: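 DiFMUP IC50 assay (1 nM enzyme, 10 min preincubation, substrate at Km, 37 °C, ex 358/em 455 nm), repeated as an aggregation check under three altered conditions: 10-fold enzyme (10 nM), 0.05% Tween 20, or 0.1 mg/mL BSA in buffer.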

[13] = Inhibition of mouse LMPTP-B (1 to 158 residues) expressed in Escherichia coli strain BL21(DE3) using DiFMUP as substrate preincubated for 10 mins followed by substrate addition and measured after 10 mins by fluorescence assay; method in brief: as §4
Mus musculus [14] = assay: Antiobesity activity in high fat diet-induced obese Ptpn1fl/fl/Ptpn2fl/fl null C57BL/6 mouse assessed as reduction in body weight at 100 ug/kg, ip for 10 consecutive days; assay type: functional, organism-based; method in brief: as §3

With `CC1=C(O)C(=O)C=C2C1=CC=C1[C@@]2(C)CC[C@@]2(C)[C@@H]3C[C@](C)(C(=O)O)CC[C@]3(C)CC[C@]12C` [CELASTROL] the IC50 [1] was 23 µM, the koff [2] was 3.62 ×10⁻⁴ /s and the inhibition [3] was “Active”. The Activity (Mus musculus [4]) was “inactive”, the Activity (Mus musculus [5]) was “inactive” and the IC50 [6] was 4.8 µM. For the same molecule, the Activity (Mus musculus [7]) was “Active”, the IC50 [8] was over 500 µM and the inhibition [9] was “Active”. For the same molecule, the kon [10] was 59.46 M⁻¹ s⁻¹, the IC50 [11] was 18.8 µM and the inhibition [12] was “Active”. The IC50 [13] was over 500 µM and the Activity (Mus musculus [14]) was “Active”.
